One data set concerns the target Acetylcholinesterase (Homo sapiens, UniProt P22303). In words: In vitro inhibition of human erythrocyte Acetylcholinesterase.
In the next data set the target is Cholinesterase (Homo sapiens, UniProt P06276). In words: In vitro inhibition of human serum Butyrylcholinesterase.
Data set [1] in a line: Compound was evaluated for equilibrium constant. It counts as ADME. Put shortly:
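Stopped-time carbamoylation assay with human erythrocyte AChE and inhibitor at five concentrations in pH 8.0 assay buffer at 37 °C. After a few minutes, residual ATCh hydrolysis was read at 412 nm against a parallel no-inhibitor control. Fit R = R0·exp(−kobs·t) + R∞ gave kobs; KC came from the slope/intercept ratio of double-reciprocal kobs versus [I] plots.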

A short description of data set [2]: Compound was evaluated for rate constant (K3). In kind it is ADME.
Data set [3] in a line: Compound was evaluated for rate constant (K5). In kind it is ADME.

Sequence of Cholinesterase (P06276 whole entry): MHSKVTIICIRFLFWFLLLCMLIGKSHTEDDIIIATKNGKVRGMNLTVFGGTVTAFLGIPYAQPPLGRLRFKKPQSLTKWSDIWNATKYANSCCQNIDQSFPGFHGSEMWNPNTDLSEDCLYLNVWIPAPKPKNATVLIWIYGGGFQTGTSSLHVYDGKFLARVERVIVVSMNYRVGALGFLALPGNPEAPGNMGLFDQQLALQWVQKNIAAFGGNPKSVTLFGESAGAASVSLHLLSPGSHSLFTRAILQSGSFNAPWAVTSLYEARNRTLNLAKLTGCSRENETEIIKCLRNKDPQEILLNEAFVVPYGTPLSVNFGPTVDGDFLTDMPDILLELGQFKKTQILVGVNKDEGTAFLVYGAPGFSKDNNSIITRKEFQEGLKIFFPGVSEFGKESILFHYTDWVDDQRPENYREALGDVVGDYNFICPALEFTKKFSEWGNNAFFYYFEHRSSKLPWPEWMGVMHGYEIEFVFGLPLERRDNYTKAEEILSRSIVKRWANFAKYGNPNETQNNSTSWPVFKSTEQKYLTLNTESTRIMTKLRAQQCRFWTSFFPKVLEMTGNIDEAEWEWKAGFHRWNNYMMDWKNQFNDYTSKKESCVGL
Sequence of Acetylcholinesterase (P22303 whole entry): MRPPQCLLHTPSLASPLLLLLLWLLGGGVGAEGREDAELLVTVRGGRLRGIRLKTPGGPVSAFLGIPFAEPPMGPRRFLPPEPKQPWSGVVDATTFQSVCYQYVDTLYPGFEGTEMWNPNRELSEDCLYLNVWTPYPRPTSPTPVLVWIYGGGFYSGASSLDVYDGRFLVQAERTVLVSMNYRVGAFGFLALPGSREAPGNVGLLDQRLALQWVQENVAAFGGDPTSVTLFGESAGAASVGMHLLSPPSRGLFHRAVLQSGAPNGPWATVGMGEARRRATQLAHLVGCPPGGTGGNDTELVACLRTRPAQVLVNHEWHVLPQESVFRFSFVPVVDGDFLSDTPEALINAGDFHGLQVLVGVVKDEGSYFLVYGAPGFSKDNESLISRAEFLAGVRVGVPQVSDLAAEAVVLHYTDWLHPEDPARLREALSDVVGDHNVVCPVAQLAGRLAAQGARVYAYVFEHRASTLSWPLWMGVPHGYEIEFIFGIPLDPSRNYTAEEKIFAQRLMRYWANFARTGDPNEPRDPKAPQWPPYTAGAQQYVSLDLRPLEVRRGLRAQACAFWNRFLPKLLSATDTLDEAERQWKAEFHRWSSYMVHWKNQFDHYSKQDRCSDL

On to `CNC(=O)Oc1cccc(CN(C)CCCOc2ccc(-c3ccccc3)cc2)c1`, for which the concentration for half-maximal inhibition (IC50) at Acetylcholinesterase was 54.6 nM; on Cholinesterase it was 42.6 nM.

Compound `CNC(=O)Oc1cccc(CN(C)CCCCCCOc2ccc3c(=O)c4ccccc4oc3c2)c1` came in with a Kc in data set [1] of 6.4 nM. This compound also registered a K3 in data set [2] of 2.3 min⁻¹. The compound further returned a K5 in data set [3] of 0.77 h⁻¹. In addition, the IC50 against Acetylcholinesterase stood at 1.4 nM; against Cholinesterase, 13.9 nM.

`CN(CCCOc1ccc2c(=O)c3ccccc3oc2c1)Cc1cccc(OC(=O)NCCCCCCCCN2CCOCC2)c1`: the IC50 at Acetylcholinesterase came to 27.4 nM; against Cholinesterase, 3.9 nM.

`CN(CCCOc1ccc2c(=O)c3ccccc3oc2c1)Cc1cccc(OC(=O)NCCCCCCCCCN2CCOCC2)c1` returned a half-maximal inhibitory concentration (IC50) on Acetylcholinesterase of 29.3 nM.

Regarding `CN(CCCOc1ccc2c(=O)c3ccccc3oc2c1)Cc1cccc(OC(=O)NCCCCCCCN2CCOCC2)c1`, the Kc in data set [1] turned out to be 27.2 nM. Besides, the K3 in data set [2] came to 0.11 min⁻¹. The IC50 at Acetylcholinesterase was determined as 26.2 nM; against Cholinesterase, 4.9 nM.

As for `CN(CCCOc1ccc2c(=O)c3ccccc3oc2c1)Cc1cccc(OC(=O)NCCCCCCN2CCOCC2)c1`, the figures for the 50% inhibitory concentration (IC50) on Acetylcholinesterase and against Cholinesterase were 21.1 nM and 7.5 nM, respectively.

As for `CNC(=O)Oc1cccc(CN(C)CCCOc2ccccc2)c1`, the values for the IC50 against Acetylcholinesterase and against Cholinesterase were 79.6 nM and 24.8 nM, respectively.

As to `CNC(=O)Oc1ccc2c(c1)CN(CCCOc1ccc3c(=O)c4ccccc4oc3c1)CC2`, the figures for the half-maximal inhibitory concentration (IC50) on Acetylcholinesterase and at Cholinesterase were 12.4 nM and 34.1 nM, respectively.

Consider `CNC(=O)Oc1cccc(CN(C)CCCOc2ccc3ccccc3c2)c1`, for which the IC50 on Acetylcholinesterase came out at 82.6 nM; against Cholinesterase, 205 nM.

Consider `CNC(=O)Oc1cccc(CN(C)CCCCCCCCCOc2ccc3c(=O)c4ccccc4oc3c2)c1`, for which the IC50 was 11.7 nM against Acetylcholinesterase and 48.3 nM on Cholinesterase.

For the compound `CNC(=O)Oc1cccc(CN(C)CCCCCCCOc2ccc3c(=O)c4ccccc4oc3c2)c1`, the values for the concentration for half-maximal inhibition (IC50) at Acetylcholinesterase and against Cholinesterase were 0.32 nM and 16.5 nM, respectively.

On to `CNC(=O)Oc1cccc(CN(C)CCCOc2cccc(Cc3ccccc3)c2)c1`, for which, at Cholinesterase, the IC50 amounted to 22.1 nM.

For the compound `CNC(=O)Oc1cccc(CN(C)CCCOc2ccc(C(=O)c3ccccc3)cc2)c1`, the 50% inhibitory concentration (IC50) against Acetylcholinesterase is 5.4 nM; at Cholinesterase, 24.5 nM.

As to `CNC(=O)Oc1cccc(CN(C)CCCCCCCCCCOc2ccc3c(=O)c4ccccc4oc3c2)c1`, the IC50 against Acetylcholinesterase was 21.8 nM; against Cholinesterase, 31.6 nM.

For the compound `CNC(=O)Oc1cccc(CN(C)CC#CCOc2ccc3c(=O)c4ccccc4oc3c2)c1`, the results for the IC50 against Acetylcholinesterase and at Cholinesterase were 210 nM and 529 nM, respectively.

With `CNC(=O)Oc1cccc(CN(C)CCCCCCCCOc2ccc3c(=O)c4ccccc4oc3c2)c1`, the concentration for half-maximal inhibition (IC50) was found to be 6.8 nM against Acetylcholinesterase and 25.2 nM on Cholinesterase.

For `CNC(=O)Oc1ccc2c(c1)[C@]1(C)CCN(C)[C@@H]1N2C` [PHYSOSTIGMINE], the Kc in data set [1] turned out to be 33.5 nM. This compound displayed a K3 in data set [2] of 0.41 min⁻¹. Also, the K5 in data set [3] turned out to be 0.43 h⁻¹.

Usually IC50 stands for the concentration at which inhibition is half-maximal. The low end stands for greater potency in that assay, the high end for weaker potency in that assay.

These data come from ChEMBL document CHEMBL1134674, “Acetylcholinesterase inhibitors: SAR and kinetic studies on omega-[N-methyl-N-(3-alkylcarbamoyloxyphenyl)methyl]aminoalkoxyaryl derivatives” (J Med Chem, 2001).
